Common to all, as to assay type: functional
What all share (details): 144 h

In experiment [1] the test system is Botrytis cinerea. In words: Antifungal activity against Botryotinia fuckeliana assessed as radial growth inhibition at 200 ug/mL measured after 6 days. In short, it runs like this: (§1)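 Radial growth inhibition of B. cinerea on glucose-malt-peptone agar (61 g/L, pH 6.5-7.0) in 9 cm dishes. Compound in acetone added to the medium at final 50-200 μg/mL, with equal acetone in the controls. A 5 mm mycelial disc from an actively growing culture was placed centrally. Growth was followed for 6 days; % inhibition from mean colony diameter versus untreated control. Triplicate, repeated at least three times.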

Experiment [2] relates to Botrytis cinerea. In words: Antifungal activity against Botryotinia fuckeliana assessed as radial growth inhibition at 50 ug/mL measured after 6 days. The gist of the method:
as §1

For experiment [3], the system named is Botrytis cinerea. In words: Antifungal activity against Botryotinia fuckeliana assessed as radial growth inhibition at 100 ug/mL measured after 6 days. In short, it runs like this: as §1

A word on the inhibition: it is the share of the control response that was lost under treatment. Take `O=C(NN1Cc2ccccc2C1)c1ccccc1F`: in experiment [1], the inhibition at 200 µg/mL worked out at 91%. The inhibition at 50 µg/mL in experiment [2] worked out at 42%. The inhibition at 100 µg/mL in experiment [3] is 50%.

Turning to `O=C(NN(Cc1ccccc1)Cc1ccccc1)c1ccccc1Cl`, the inhibition at 200 µg/mL in experiment [1] worked out at 86%. For the same molecule, in experiment [2], the inhibition at 50 µg/mL was 31%. Moreover, the inhibition at 100 µg/mL in experiment [3] was determined as 42%.

As for `CN(C)NC(=O)c1ccccc1I`, the inhibition at 200 µg/mL in experiment [1] was found to be 33%. For the same molecule, the inhibition at 50 µg/mL in experiment [2] was found to be 19%. Moreover, in experiment [3], the inhibition at 100 µg/mL stood at 28%.

For `CN(C)NC(=O)c1ccccc1F`, the inhibition at 200 µg/mL in experiment [1] turned out to be 32%. In addition, the inhibition at 50 µg/mL in experiment [2] stood at 12%. Further, in experiment [3], the inhibition at 100 µg/mL was found to be 22%.

Take `CN(C)NC(=O)c1ccccc1Cl`: the inhibition at 200 µg/mL in experiment [1] was 33%. The inhibition at 50 µg/mL in experiment [2] amounted to 0%. For the same molecule, the inhibition at 100 µg/mL in experiment [3] was 0%.

Consider `O=C(NN(Cc1ccccc1)Cc1ccccc1)c1ccccc1I`, for which, in experiment [1], the inhibition at 200 µg/mL amounted to 82%. Also, the inhibition at 50 µg/mL in experiment [2] was found to be 27%. Moreover, the inhibition at 100 µg/mL in experiment [3] is 50%.

For the molecule `Cc1ccccc1C(=O)NN(Cc1ccccc1)Cc1ccccc1`, the inhibition at 200 µg/mL in experiment [1] was 88%. Besides, the inhibition at 50 µg/mL in experiment [2] was 48%. For the same molecule, the inhibition at 100 µg/mL in experiment [3] is 55%.

Consider `O=C(NN1CCCCC1)c1ccccc1F`, for which, in experiment [1], the inhibition at 200 µg/mL was 51%. Also, the inhibition at 50 µg/mL in experiment [2] turned out to be 46%. Also, the inhibition at 100 µg/mL in experiment [3] amounted to 51%.

As for `O=C(NN1CCCCC1)c1ccccc1Cl`, in experiment [1], the inhibition at 200 µg/mL is 57%. In experiment [2], the inhibition at 50 µg/mL was 36%. Besides, the inhibition at 100 µg/mL in experiment [3] was 40%.

With `O=C(NN1CCCCC1)c1ccccc1I`, in experiment [1], the inhibition at 200 µg/mL was found to be 46%. In addition, the inhibition at 50 µg/mL in experiment [2] amounted to 33%. Moreover, the inhibition at 100 µg/mL in experiment [3] was 42%.

Consider `COc1ccccc1C(=O)NN1CCCCC1`, for which, in experiment [1], the inhibition at 200 µg/mL is 51%. For the same molecule, in experiment [2], the inhibition at 50 µg/mL was 38%. Moreover, in experiment [3], the inhibition at 100 µg/mL is 47%.

For the molecule `O=C(NN(Cc1ccccc1)Cc1ccccc1)c1ccccc1` [N',N'-DIBENZYLBENZOHYDRAZIDE], the inhibition at 200 µg/mL in experiment [1] amounted to 44%. Besides, the inhibition at 50 µg/mL in experiment [2] was 10%. The inhibition at 100 µg/mL in experiment [3] was determined as 42%.

As for `CN(C)NC(=O)c1ccccc1` [N',N'-DIMETHYLBENZOHYDRAZIDE], the inhibition at 200 µg/mL in experiment [1] came to 51%. In addition, the inhibition at 50 µg/mL in experiment [2] amounted to 24%. For the same molecule, in experiment [3], the inhibition at 100 µg/mL is 45%.

As to `O=C(NN1CCCCC1)c1ccccc1` [N-PIPERIDINOBENZAMIDE], the inhibition at 200 µg/mL in experiment [1] stood at 45%. Besides, in experiment [2], the inhibition at 50 µg/mL is 37%. Besides, the inhibition at 100 µg/mL in experiment [3] was determined as 43%.

(Values after ChEMBL document CHEMBL3044531, “Quantitative structure-antifungal activity relationships of some benzohydrazides against Botrytis cinerea” (2007).)
